Measurements: ChEMBL document CHEMBL3734708, “Synthesis, cytotoxicity and antiviral evaluation of new series of imidazo[4,5-g]quinoline and pyrido[2,3-g]quinoxalinone derivatives” (Eur J Med Chem, 2015)

Key:
[1] = Cytotoxicity against MDBK cells assessed as reduction in cell viability after 72 hrs by MTT assay; type: cell-based, Bos taurus; details: cattle
How it was run: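 MDBK cells seeded at 6 × 10^5 cells/mL in MEM-E with L-glutamine, 1 mM sodium pyruvate, kanamycin and 10% horse serum. Mock-infected cultures held with serial compound dilutions at 37 °C, 5% CO2. MTT viability read after 72 h. 50% cytotoxic concentration from linear regression as % of untreated controls. Three independent determinations.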

[2] = test system: Human poliovirus 1 strain Sabin; assay: Antiviral activity against Human poliovirus 1 strain Sabin 1 virus infected in african green monkey Vero-76 cells after 2 days by plaque reduction assay; type: functional, organism-based; details: Enterovirus C, 1, Vero 76, 48 h
Vaccinia virus = assay: Antiviral activity against VV Elstree ATCC VR-1549 infected in african green monkey Vero-76 cells after 3 days by plaque reduction assay; type: functional, organism-based; details: Orthopoxvirus vaccinia, Elstree ATCC VR-1549, Vero 76, 72 h
[3] = Cytotoxicity against african green monkey Vero 76 cells assessed as reduction in cell viability after 48 to 96 hrs by MTT assay; type: cell-based; details: chlorocebus sabaeus
How it was run: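 Vero-76 cells plated at 4 × 10^5 cells/mL in D-MEM with L-glutamine, kanamycin and 10% FBS. Incubated with serial dilutions of test compounds at 37 °C, 5% CO2 for 48-96 h. Viability by MTT. CC50 by linear regression relative to untreated cells. Mean of three independent runs.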

Yellow fever virus = assay: Antiviral activity against YFV 17-D vaccine (Stamaril Pasteur J07B01) infected in BHK21 cells assessed as protection against virus-induced cytopathic effect after 3 or 4 days by MTT assay; type: functional, organism-based; details: BHK-21
How it was run: (§1)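 BHK-21 (YFV, Reo-1) or MDBK (BVDV) cells seeded at 5 × 10^4 or 3 × 10^4 cells/well and grown overnight to confluence. Monolayers infected at m.o.i. 0.01 in maintenance medium (MEM-Earle, 0.5% inactivated FBS). Serial compound dilutions added 2 h after infection; 37 °C for 3-4 days. Viability read by MTT. EC50 by linear regression versus untreated controls; mean of three determinations.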

[4] = test system: Human immunodeficiency virus 1; assay: Antiviral activity against HIV-1 3B infected in human MT4 cells assessed as protection against virus-induced cytopathic effect after 4 days by MTT assay; type: functional, organism-based; details: Human immunodeficiency virus 1, 3B, MT4, 96 h
How it was run: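 MT-4 cells (1 × 10^4/well in RPMI) with or without serial compound dilutions, infected with HIV-1 at 100 CCID50 (m.o.i. 0.01). After 4 days at 37 °C, protection from cytopathogenicity read by MTT. EC50 by linear regression versus untreated controls; mean of three independent determinations.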

Human alphaherpesvirus 1 = assay: Antiviral activity against HSV-1 KOS ATCC VR- 1493 infected in african green monkey Vero-76 cells after 3 days by plaque reduction assay; type: functional, organism-based; details: Human alphaherpesvirus 1, KOS ATCC VR1493, Vero 76, 72 h
[5] = test system: Bovine viral diarrhea virus 1; assay: Antiviral activity against BVDV NADL ATCC VR-534 infected in MDBK cells assessed as protection against virus-induced cytopathic effect after 3 or 4 days by MTT assay; type: functional, organism-based; details: Bovine viral diarrhea virus isolates and strains, NADL ATCC VR-534, MDBK; how it was run: as §1
[6] = test system: Mammalian orthoreovirus 1; assay: Antiviral activity against Reovirus 1 ATCC VR- 214 infected in BHK21 cells assessed as protection against virus-induced cytopathic effect after 3 or 4 days by MTT assay; type: functional, cell-based; details: Mammalian orthoreovirus 1, ATCC VR- 214, BHK-21; how it was run: as §1
[7] = test system: Vesicular stomatitis virus; assay: Antiviral activity against VSV Indiana ATCC VR-158 infected in african green monkey Vero-76 cells after 2 days by plaque reduction assay; type: functional, organism-based; details: Indiana ATCC VR-158, Vero 76, 48 h
[8] = Cytotoxicity against BHK21 cells assessed as reduction in cell viability after 72 hrs by MTT assay; type: cell-based, Mesocricetus auratus, BHK-21; details: hamster
How it was run: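 BHK cells seeded at 1 × 10^6 cells/mL in MEM-E with L-glutamine, 1 mM sodium pyruvate, kanamycin and 10% FBS. Mock-infected cells exposed to serial dilutions of compound at 37 °C, 5% CO2, run in parallel with the antiviral assays. Viability by MTT at 72 h. CC50 by linear regression vs untreated controls. Mean of three independent determinations.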

[9] = Cytotoxicity against human MT4 cells assessed as reduction in cell proliferation after 96 hrs by MTT assay; type: cell-based
How it was run: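 MT-4 cells in exponential growth seeded at 1 × 10^5 cells/mL in RPMI-1640 with 10% FBS and penicillin/streptomycin. Cultured with serial compound dilutions at 37 °C, 5% CO2. MTT viability after 96 h. CC50 by linear regression against untreated controls. Mean of three independent determinations.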

Coxsackievirus B5 = assay: Antiviral activity against CVB-5 virus Faulkner ATCC VR-185 infected in african green monkey Vero-76 cells after 3 days by plaque reduction assay; type: functional, organism-based; details: Enterovirus B, Faulkner ATCC VR-185, Vero 76, 72 h
[10] = test system: Respiratory syncytial virus; assay: Antiviral activity against RSVA2 ATCC VR-1540 infected in african green monkey Vero-76 cells after 5 days by plaque reduction assay; type: functional, organism-based; details: human respiratory syncytial virus, A2 ATCC VR-1540, Vero 76, 120 h
[11] = Selectivity index, ratio of CC50 for MDBK cells to EC50 for BVDV infected in MDBK cells
[12] = Selectivity index, ratio of CC50 for human GS4.1 cells to EC50 for Hepatitis C virus genotype 1b replicon infected in human GS4.1 cells; type: toxicity, cell-based; details: read-out: Ratio CC50/EC50
How it was run: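 Replicon GS4.1 cells 7.5 × 10^3/well with twofold dilutions (top 75 µM), 72 h at 37 °C. Replication measured by NS4A ELISA (anti-NS4A A-236, peroxidase conjugate, phenylenediamine, A492), with EC50 by four-parameter sigmoidal fit. CC50 from CellTiter 96 AQueous One in the same cells. Index taken as CC50/EC50.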

Hepatitis C virus = assay: Antiviral activity against Hepatitis C virus genotype 1b replicon infected in human GS4.1 cells assessed as protection against virus-induced cytopathic effect after […] by ELISA; type: functional, organism-based, Hepacivirus hominis
How it was run: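 Huh-7 cells carrying the genotype 1b replicon (GS4.1) seeded at 7.5 × 10^3 cells/well in twofold serial compound dilutions (top 75 µM). Replicon-free Huh-7 served as negative control. 72 h at 37 °C. Fixed in acetone-methanol; NS4A ELISA with mouse monoclonal A-236, peroxidase anti-mouse IgG and phenylenediamine; absorbance at 492 nm. EC50 by four-parameter sigmoidal regression of % inhibition.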

[13] = Inhibition of BVDV RNA-dependent RNA polymerase pre-incubated for preincubated for 30 mins before GTP addition and measured after 120 mins by fluorescence based microplate reader assay; design: species or system Bovine viral diarrhea virus 1
How it was run: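 His-tagged BVDV NS5BΔ24 (C-terminal 24 residues deleted) from E. coli, Ni-NTA purified, 500 ng/reaction. Assay uses poly(rC) 10 µg/mL template, oligo(rG)12 0.1 µg/mL primer and 80 µM GTP. Buffer is 20 mM Tris pH 7.0, 5 mM MgCl2, 25 mM NaCl, 1 mM DTT, 5% DMSO. Threefold compound dilutions, 30 min RT preincubation, 120 min at 37 °C, EDTA stop. Product read by PicoGreen fluorescence (ex 480/em 520), as % residual activity.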

For CC(C)c1nc2c(Cl)c3ncccc3cc2[nH]c1=O, the CC50 at 72 h [1] was > 100 µM, the EC50 [2] was > 100 µM and the EC50 (Vaccinia virus) was > 100 µM. For the same compound, the CC50 [3] was > 100 µM, the EC50 (Yellow fever virus) was > 100 µM and the EC50 [4] was > 100 µM. For the same compound, the EC50 (Human alphaherpesvirus 1) was > 100 µM, the EC50 [5] was > 100 µM and the EC50 [6] was > 100 µM. For the same compound, the EC50 [7] was > 100 µM, the CC50 at 72 h [8] was > 100 µM and the CC50 at 96 h [9] was > 100 µM. The EC50 (Coxsackievirus B5) was > 100 µM and the EC50 [10] was > 100 µM.

With O=c1[nH]c2cc3cccnc3c(Cl)c2nc1-c1ccccc1 the CC50 at 72 h [1] was > 100 µM, the “Ratio CC50/EC50” value [11] was >20 and the selectivity ratio [12] was 1. The EC50 [2] was > 100 µM, the EC50 (Vaccinia virus) was > 100 µM and the CC50 [3] was > 100 µM. For the same compound, the EC50 (Yellow fever virus) was > 100 µM, the EC50 [4] was > 61 µM and the EC50 (Human alphaherpesvirus 1) was > 100 µM. For the same compound, the EC50 [5] was 5 µM, the EC50 [6] was > 100 µM and the EC50 [7] was > 100 µM. The CC50 at 72 h [8] was > 100 µM, the CC50 at 96 h [9] was 61 µM and the EC50 (Coxsackievirus B5) was > 100 µM. For the same compound, the EC50 (Hepatitis C virus) was > 11 µM and the EC50 [10] was > 100 µM.

With O=c1[nH]c2cc3cccnc3c(Cl)c2nc1Cc1ccccc1 the CC50 at 72 h [1] was > 100 µM, the “Ratio CC50/EC50” value [11] was >34 and the selectivity ratio [12] was 1. For the same compound, the EC50 [2] was > 88 µM, the EC50 (Vaccinia virus) was > 88 µM and the CC50 [3] was 88 µM. For the same compound, the EC50 (Yellow fever virus) was > 100 µM, the EC50 [4] was > 15 µM and the EC50 (Human alphaherpesvirus 1) was > 88 µM. The EC50 [5] was 2.6 µM, the EC50 [6] was > 100 µM and the EC50 [7] was > 88 µM. For the same compound, the CC50 at 72 h [8] was > 100 µM, the EC50 (Coxsackievirus B5) was > 88 µM and the EC50 (Hepatitis C virus) was > 65 µM. For the same compound, the EC50 [10] was > 88 µM.

In the case of c1csc(-c2nc3cc4cccnc4cc3n2C2CCCCC2)c1, the CC50 at 72 h [1] is reported as > 100 µM, the EC50 [2] is reported as > 15 µM and the EC50 (Vaccinia virus) is reported as > 15 µM. The CC50 [3] was 15 µM, the EC50 (Yellow fever virus) was > 45 µM and the EC50 [4] was > 18 µM. The EC50 (Human alphaherpesvirus 1) was > 15 µM, the EC50 [5] was 65 µM and the EC50 [6] was > 45 µM. The EC50 [7] was > 15 µM, the CC50 at 72 h [8] was 45 µM and the CC50 at 96 h [9] was 18 µM. The EC50 (Coxsackievirus B5) was > 15 µM and the EC50 [10] was > 15 µM.

For COc1nc2cc3cccnc3c(Cl)c2nc1-c1cccs1, the CC50 at 72 h [1] was > 100 µM, the EC50 [2] was > 100 µM and the EC50 (Vaccinia virus) was > 100 µM. The CC50 [3] was > 100 µM, the EC50 (Yellow fever virus) was > 100 µM and the EC50 [4] was > 100 µM. For the same compound, the EC50 (Human alphaherpesvirus 1) was > 100 µM, the IC50 [13] was 0.64 µM and the EC50 [5] was 1.3 µM. For the same compound, the EC50 [6] was > 100 µM, the EC50 [7] was > 100 µM and the CC50 at 72 h [8] was > 100 µM. For the same compound, the CC50 at 96 h [9] was > 100 µM, the EC50 (Coxsackievirus B5) was > 100 µM and the EC50 [10] was > 100 µM.
